# Screening data from PubChem BioAssay.
# RORA act – activators of human nuclear receptor RORA | P35398 | CHO-K1 Gal4-RORA LBD luciferase reporter, luminescence; percent increase over mock-subtracted basal signal | activation, % at 10 µM | 65,000 tested, 1.5% active;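 active means activation above the mean of all tested compounds plus 3 SD, cut at about 49% in these data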;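 further: 0% = DMSO-treated RORA cells and 100% = added signal equal to DMSO minus mock-transfected cells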
# D1 allo mod – D1 dopamine receptor (human) allosteric modulation; 58,000 tested, 5.9% active; P21728; HEK293 D1, CRE-luciferase, dopamine EC30 potentiation; actives deviate in either direction; B-score at 10 µM;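 active means luminescence count or its row- and column-corrected plate score outside the 99.7% band of the plate's sample wells, on either side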
# JNK3 inh – blocks human JNK3 kinase activity; P53779; purified JNK3 kinase activity, HTS; AID 746; 60,000 tested, 0.61% active; inhibition, % at 8 µM; in the data active means inhibition above about 17%;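 further: 0% = DMSO and 100% = reference inhibitor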
# Target sequence (P53779 whole entry, looked up): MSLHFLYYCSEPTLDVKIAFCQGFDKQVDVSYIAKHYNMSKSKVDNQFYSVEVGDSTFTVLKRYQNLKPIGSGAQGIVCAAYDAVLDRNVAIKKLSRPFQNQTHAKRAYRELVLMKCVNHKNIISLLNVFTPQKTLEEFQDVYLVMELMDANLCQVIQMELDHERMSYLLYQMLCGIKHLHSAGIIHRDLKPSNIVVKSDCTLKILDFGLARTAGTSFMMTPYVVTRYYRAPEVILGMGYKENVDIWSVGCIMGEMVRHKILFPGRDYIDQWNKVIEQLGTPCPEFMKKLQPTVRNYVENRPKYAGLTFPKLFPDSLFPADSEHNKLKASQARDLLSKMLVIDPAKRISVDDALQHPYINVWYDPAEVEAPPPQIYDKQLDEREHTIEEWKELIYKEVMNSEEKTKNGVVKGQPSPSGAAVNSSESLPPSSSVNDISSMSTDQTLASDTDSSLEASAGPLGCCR
# HEK293 NFkB inh – inhibitors of the PMA/ionomycin-induced NF-kB reporter in HEK293 cells; HEK-293 NF-kB luciferase reporter, luminescence; inhibition, % at 3 µM; 62,000 tested, 0.21% active; AID 465;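 active means inhibition above the mean of all tested compounds plus 3 SD, cut at about 40% in these data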;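 further: 0% = stimulated DMSO wells and 100% = 10 µM reference inhibitor 5653914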
#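 System: NF-kB luciferase reporter HEK-293 cells | Replication: Single test | Control set: DMSO vs reference inhibitor | Evaluation: % inhibition | Schedule: 1 h pretreatment, 16 h stimulation, 37 °C | Probe or stimulus: PMA with ionomycin | Compound dosing: One dose, 3 µM | Detection: Luciferase luminescence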
# SF1 activator – SF-1 (human) activation; Q13285; CHO-K1 Gal4-SF-1 LBD luciferase reporter; % increase over DMSO SF-1-specific signal; activation, % at 10 µM; 65,000 tested, 1.9% active;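 active means activation above the mean activation of all tested compounds plus 3 SD, cut at about 50% in these data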
#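 Assay system: CHO-K1 cells co-transfected with Gal4 DBD–human SF-1 LBD, 5xGal4 luciferase reporter; doses: 10 µM only; incubation: 20 h compound exposure at 37 °C after 1 h cell settling; signal: luciferase light emission; evaluation: percent activation versus DMSO; repeats: one test per compound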
# An asterisk follows results filed as active; . = no result shown. In the library only some 7.9% were active in any assay of this set; here they are far more common.
SMILES,RORA act,D1 allo mod,JNK3 inh,HEK293 NFkB inh,SF1 activator
Cn1c(=O)n(CC(=O)N2CCOCC2)c2ccccc21,1,0.42,-2,15,-1
c1ccc(-c2n[nH]c3c2CCC3)cc1,-3,0.42,18*,-4,-3
CCOC(=O)c1ccccc1NC(=O)COC,-2,.,.,2,7
C=CCNc1oc(-c2ccc(OC)cc2)nc1C#N,10,1.7,5,-17,57*
CSc1nc(NC(C)C)nc(N2CCOCC2)n1,-6,18*,0,14,-7
Cc1c(C(=O)N2CC(C)OC(C)C2)sc2nc(-c3ccc(F)cc3)cn12 (stereo not given),-1,-3*,4,-5,10
CCNc1nc(NC(C)C)nc(Oc2ccc(OCCOc3ccc(C)cc3)nn2)n1,0,0.55,-2,15,-10
COc1ccc(C2C(C(=O)NCc3ccco3)CCC(=O)N2c2ccc(OC)cc2)cc1 (stereo not given),-15,0.0051,17*,7,-18
Cn1cc(Cl)c(-c2nc3ccccc3[nH]2)n1,56*,.,.,-12,44
O=C(Nc1cccc(Br)c1)c1ccn[nH]1,54*,0.61,11,14,31
CC(C)c1nc2oc3c(NCC4CCCO4)ncnc3c2c2c1CCC2 (stereo not given),3,.,1,8,-6
COC(=O)c1c(NC(=O)c2ccoc2C)sc2c1CCC2,-4,0.024,-1,6,-11
COC(=O)c1sc(NC(=O)c2oc3ccccc3c2C)nc1C,61*,.,-4,.,58*
COC(=O)/C=c1/sc2nc3ccccc3n2c1=O,-11,0.56,2,-1,-3
Cc1ccc(-n2c(Cn3cnc4ccccc43)nnc2SCC(=O)O)cc1,4,1,-7,-3,-5
COc1cc(NC(=O)c2ccc(COc3ccccc3Br)o2)cc(OC)c1OC,-21,0.16,20*,-8,-27
COc1ccc(-n2c(SCc3ccc(C#N)cc3)nnc2-c2ccccn2)cc1,-5,0.059,-2,13,-2
CCOc1cc2c(cc1OCC)C(c1cc(OC)c(O)c(OC)c1)NCC2 (stereo not given),-6,0.76,-7,-3,9
O=c1c2ccccc2nnn1CSc1nnc2ccccn12,23,-1,-2,-36,78*
CN(C)c1ccc(C(=O)Nc2nc3c(s2)CCCC3)cc1,-42,-6*,-6,-52,-25
COc1ccc(NC(=O)Nc2ccc(N(C)C)cc2)cc1,58*,-1.4,-23,-14,29
CCOC(=O)C1CCCN(S(=O)(=O)c2ccc(OC)c3ccccc23)C1 (stereo not given),12,0.2,0,-1,-3
COc1cccc(C(=O)N(Cc2ccc3c(c2)OCO3)Cc2nc3ccccc3c(=O)[nH]2)c1,-19,0.92,-10,9,-2
COc1cccc(-c2noc(-c3cccs3)n2)c1,66*,0.8,-1,-34,-8
O=C(NCCc1ccccc1)/C(=N\O)c1ccccc1,14,.,4,.,64*
SMILES,RORA act,D1 allo mod,JNK3 inh,HEK293 NFkB inh,SF1 activator
Cc1ccc(Nc2cc(C)nn2-c2nc(C)cc(=O)[nH]2)cc1,-88,-0.81,5,68*,-96
Cc1ccc2[nH]c3c(c2c1)CCC3=O,-3,.,2,16,-4
COCCn1c(SCC(=O)c2ccc(Cl)cc2)nnc1C(C)C,-2,-0.34,9,10,1
COc1ccccc1NC(=O)c1oc2ccccc2c1NC(=O)c1cc(OC)c(OC)c(OC)c1,-5,14*,7,11,19
CCN(CC)c1ccc(C=N/C(C#N)=C(\N)C#N)cc1,28,-0.66,-4,-26,57*
O=C1CC(=O)CC(c2ccccc2Cl)C1,-8,0.28,2,3,-8
C=CCNc1ncnc2c1cnn2-c1cccc(C)c1,55*,.,-4,-19,42
Cc1ccc(OCc2nc(-c3ccccn3)no2)c(Br)c1,-43,-5.7*,-1,-15,-36
COc1ccc(NC(=O)CCn2cccc2)cc1,28,-0.38,4,8,18
O=c1c(-c2nc3ccccc3o2)c2oc3ccccc3n2c2ccccc12,-24,-0.019,5,23,-24
O=C(Nc1cc(Cl)ccc1Cl)c1noc2c1CCCC2,11,-1,-11,16,14
CCc1ccc(OCc2nc(-c3ccccn3)no2)c(Br)c1,-10,-5*,-5,-45,-33
COc1ccccc1C(=O)NCCC(=O)N1CC(=O)Nc2ccccc21,11,1.5,11,1,-1
CCOC(=O)c1ccc(NS(=O)(=O)N2CCCCCC2)cc1,49*,0.086,2,5,24
Cc1ccnc(NC(=O)CCCOc2cc(=O)n(C)c3ccccc23)c1,-57,-3.3*,27*,7,-59
C#CCOc1nc(OCC#C)nc(OCC#C)n1,-10,2,2,6,-1
CC(C)Cn1cnc2c1c(=O)n(CC(=O)Nc1ccc3c(c1)OCO3)c(=O)n2Cc1ccccc1,-4,0.89,1,12,2
COc1ccccc1-c1noc(-c2ccccc2)n1,42,-0.52,2,-29,65*
Cc1nc2cc(C(=O)O)ccc2s1,21,0.53,-2,-29,53*
O=C(Oc1ccc(-c2ccccc2)cc1)N1CCCCC1,86*,-0.65,6,-16,72*
CCc1nc(OCCN(CC)CC)c2oc3ccccc3c2n1,-6,2,-2,3,-8
O=C(NCCCN1CCCC1=O)c1ccc2c(c1)OCO2,-4,-0.62,-6,-8,10
CCOCCCNc1ccc(-c2ccccc2)nn1,47,-1.6,-4,-20,58*
COc1ccc(NC(=O)c2ccc(COc3ccccc3Br)o2)cc1OC,28,0.029,6,21,9
Cc1nn(C(=O)c2cc3sccc3[nH]2)c(C)c1C,38,-0.47,3,2,46
CC(C)(CC(=O)O)Cc1nc(-c2ccc(Cl)cc2)no1,0,0.26,-11,22,63*
Cc1nc2cc(NCc3nc4ccccc4n3Cc3ccccc3)ccc2n1C,50*,-1.7,1,-12,23
CCCS(=O)(=O)n1nc(-c2ccc(Br)cc2)cc1N,8,0.49,5,1,8
COc1cccc(NC(=O)c2cccc(OC)c2OC)c1,38,.,6,-35,31
